Tests used:
Mus musculus [1] = assay: Toxicity in C57BL/6 mouse xenografted with mouse LLC cells assessed as body weight loss at 30 mg/kg/day, sc administered on day 9 to day 12 of tumor implantation; assay type: organism-based; parameters: route subcutaneous; details: in vivo
Method in brief: (§1)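 Mouse Lewis lung carcinoma (LLC) cells inoculated sc into mice. Daily dosing from day 9: 15 mg kg⁻¹ day⁻¹ through day 13 or 30 mg kg⁻¹ day⁻¹ through day 12; 25 or 50 mg kg⁻¹ day⁻¹ through day 13. Route is given as ip in tables and text but sc in figure legends. Body weight monitored for loss alongside tumor growth. Single 100 mg/kg cyclophosphamide dose as cytostatic control.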

Mus musculus [2] = assay: Toxicity in C57BL/6 mouse xenografted with mouse LLC cells assessed as body weight loss at 15 mg/kg/day, sc administered on day 9 to day 13 of tumor implantation; assay type: organism-based; parameters: route subcutaneous; details: in vivo
Method in brief: (§2)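 Body weight was tracked in C57BL/6 mice bearing subcutaneously inoculated LLC during therapy given daily from day 9 to day 13. A single 100 mg/kg dose of cyclophosphamide served as the cytostatic control group.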

Mus musculus [3] = assay: Toxicity in C57BL/6 mouse xenografted with mouse LLC cells assessed as body weight loss at 30 mg/kg/day, ip administered on day 9 to day 12 of tumor implantation; assay type: organism-based; parameters: route intraperitoneal; details: in vivo; method in brief: as §1
KB = assay: Cytotoxicity against human KB cells after 72 hrs by SRB assay; assay type: functional, cell-based
A549 = assay: Cytotoxicity against human A549 cells after 72 hrs by SRB assay; assay type: functional, cell-based; details: A549, 72 h
Method in brief: (§3)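 IC50 is the compound concentration giving 50% inhibition of cell proliferation. It was determined on normal mouse BALB/3T3 fibroblasts and on human A549, MCF-7 and LoVo cancer lines, with doxorubicin hydrochloride and DiMIQ as reference compounds.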

MCF7 = assay: Cytotoxicity against human MCF7 cells after 72 hrs by SRB assay; assay type: functional, cell-based; details: MCF7, 72 h; method in brief: as §3
LoVo = assay: Cytotoxicity against human LoVo cells after 72 hrs by SRB assay; assay type: functional, cell-based; method in brief: as §3
[4] = tested on: Lewis lung carcinoma cell line; assay: Antineoplastic activity against mouse LLC cells xenografted in C57BL/6 mouse assessed as tumor growth inhibition at 25 mg/kg/day, ip administered on day 9 to day 13 of tumor implantation measured on day 11; assay type: functional; details: route intraperitoneal, read-out: TGI
Method in brief: (§4)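 Mice bore Lewis lung carcinoma (LLC) inoculated subcutaneously and received test agents intraperitoneally at 15–50 mg kg⁻¹ day⁻¹ from day 9 or day 10. A single 100 mg/kg cyclophosphamide dose was the cytostatic control. Tumor growth was followed as the group median, and TGI% was calculated from medians versus untreated controls. Significance was tested by nonparametric Kruskal–Wallis multiple comparison, p < 0.05.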

[5] = tested on: Lewis lung carcinoma cell line; assay: Antineoplastic activity against mouse LLC cells xenografted in C57BL/6 mouse assessed as tumor growth inhibition at 25 mg/kg/day, ip administered on day 9 to day 13 of tumor implantation measured on day 14; assay type: functional; details: route intraperitoneal, read-out: TGI; method in brief: as §4
[6] = tested on: Lewis lung carcinoma cell line; assay: Antineoplastic activity against mouse LLC cells xenografted in C57BL/6 mouse assessed as tumor growth inhibition at 25 mg/kg/day, ip administered on day 9 to day 13 of tumor implantation measured on day 16; assay type: functional; details: route intraperitoneal, read-out: TGI; method in brief: as §4
[7] = tested on: Lewis lung carcinoma cell line; assay: Antineoplastic activity against mouse LLC cells xenografted in C57BL/6 mouse assessed as tumor growth inhibition at 25 mg/kg/day, ip administered on day 9 to day 13 of tumor implantation measured on day 18; assay type: functional; details: route intraperitoneal, read-out: TGI; method in brief: as §4
[8] = tested on: Lewis lung carcinoma cell line; assay: Antineoplastic activity against mouse LLC cells xenografted in C57BL/6 mouse assessed as tumor growth inhibition at 25 mg/kg/day, ip administered on day 9 to day 13 of tumor implantation measured on day 21; assay type: functional; details: route intraperitoneal, read-out: TGI; method in brief: as §4
[9] = tested on: Lewis lung carcinoma cell line; assay: Antineoplastic activity against mouse LLC cells xenografted in C57BL/6 mouse assessed as tumor growth inhibition at 25 mg/kg/day, ip administered on day 9 to day 13 of tumor implantation measured on day 23; assay type: functional; details: route intraperitoneal, read-out: TGI; method in brief: as §4
[10] = tested on: Lewis lung carcinoma cell line; assay: Antineoplastic activity against mouse LLC cells xenografted in C57BL/6 mouse assessed as tumor growth inhibition at 50 mg/kg/day, ip administered on day 9 to day 13 of tumor implantation measured on day 11; assay type: functional; details: route intraperitoneal, read-out: TGI; method in brief: as §4
[11] = tested on: Lewis lung carcinoma cell line; assay: Antineoplastic activity against mouse LLC cells xenografted in C57BL/6 mouse assessed as tumor growth inhibition at 50 mg/kg/day, ip administered on day 9 to day 13 of tumor implantation measured on day 14; assay type: functional; details: route intraperitoneal, read-out: TGI; method in brief: as §4
[12] = tested on: Lewis lung carcinoma cell line; assay: Antineoplastic activity against mouse LLC cells xenografted in C57BL/6 mouse assessed as tumor growth inhibition at 50 mg/kg/day, ip administered on day 9 to day 13 of tumor implantation measured on day 16; assay type: functional; details: route intraperitoneal, read-out: TGI; method in brief: as §4
[13] = tested on: Lewis lung carcinoma cell line; assay: Antineoplastic activity against mouse LLC cells xenografted in C57BL/6 mouse assessed as tumor growth inhibition at 50 mg/kg/day, ip administered on day 9 to day 13 of tumor implantation measured on day 18; assay type: functional; details: route intraperitoneal, read-out: TGI; method in brief: as §4
[14] = tested on: Lewis lung carcinoma cell line; assay: Antineoplastic activity against mouse LLC cells xenografted in C57BL/6 mouse assessed as tumor growth inhibition at 50 mg/kg/day, ip administered on day 9 to day 13 of tumor implantation measured on day 21; assay type: functional; details: route intraperitoneal, read-out: TGI; method in brief: as §4
[15] = tested on: Lewis lung carcinoma cell line; assay: Antineoplastic activity against mouse LLC cells xenografted in C57BL/6 mouse assessed as tumor growth inhibition at 50 mg/kg/day, ip administered on day 9 to day 13 of tumor implantation measured on day 23; assay type: functional; details: route intraperitoneal, read-out: TGI; method in brief: as §4
Mus musculus [16] = assay: Toxicity in C57BL/6 mouse xenografted with mouse LLC cells assessed as body weight loss at 15 mg/kg/day, ip administered on day 9 to day 13 of tumor implantation; assay type: organism-based; parameters: route intraperitoneal; details: in vivo; method in brief: as §2
Mus musculus [17] = assay: Toxicity in C57BL/6 mouse xenografted with mouse LLC cells assessed as body weight loss at 25 mg/kg/day, sc administered on day 9 to day 13 of tumor implantation; assay type: organism-based; parameters: route subcutaneous; details: in vivo; method in brief: as §2
Mus musculus [18] = assay: Toxicity in C57BL/6 mouse xenografted with mouse LLC cells assessed as body weight loss at 50 mg/kg/day, sc administered on day 9 to day 13 of tumor implantation; assay type: organism-based; parameters: route subcutaneous; details: in vivo; method in brief: as §1
[19] = Dissociation constant, pKa of the compound in PBS buffer at 5 uM at pH 2 to 10 by UV-spectrophotometric analysis; assay type: physicochemical
Method in brief: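 UV spectrophotometric titration at a final compound concentration of 5 μM. At this concentration the absorbance–concentration relationship stayed linear. pKa was read from spectral changes across pH.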

[20] = Octanol-water partition coefficient, log P of the compound in citric buffer at pH 2.5 by spectrophotometric analysis; assay type: physicochemical
Method in brief: (§5)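 Octanol–water partitioning, with log P defined as log(C_octanol/C_water). Compound in the aqueous phase was measured spectrophotometrically, and octanol content was obtained by subtracting the supernatant concentration from the total. Values are the mean of two independent experiments, each run in triplicate.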

[21] = Octanol-water partition coefficient, log P of the compound in PBS buffer at pH 7.4 by spectrophotometric analysis; assay type: physicochemical; method in brief: as §5
[22] = Toxicity in human erythrocytes assessed as hemolysis at 0.3 mM after 30 mins by spectrophotometric analysis; assay type: cell-based, Erythrocyte; details: read-out: Activity
Method in brief: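 Human erythrocyte suspension under isotonic conditions (pH 7.4, hematocrit 50%). Compound added across a concentration series and incubated 30 min at 37 °C before hemolysis was scored. Mean ± SD of three individual determinations. Statistics by Mann–Whitney U test, p < 0.05.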

[23] = Solubility of the compound in water; assay type: physicochemical; details: buffer
Mus musculus [24] = assay: Toxicity in C57BL/6 mouse xenografted with mouse LLC cells at 25 to 50 mg/kg/day, ip administered on day 9 to day 13 of tumor implantation; assay type: organism-based; parameters: route intraperitoneal; details: in vivo; method in brief: as §1

In the case of `Cc1c2c3cc(NC(=O)CNC(=O)CN)ccc3nc-2n(C)c2ccccc12.Cl.Cl`, the Activity (Mus musculus [1]) is reported as “<= 15%”, the Activity (Mus musculus [2]) is reported as “<= 15%” and the Activity (Mus musculus [3]) is reported as “<= 15%”. For the same compound, the IC50 (KB) was 4.65 µM, the IC50 (A549) was 0.9 µM and the IC50 (MCF7) was 2.7 µM. For the same compound, the IC50 (LoVo) was 0.73 µM, the inhibition in vivo at 25 mg/kg/day [4] was 37.4% and the inhibition in vivo at 25 mg/kg/day [5] was 31.8%. The inhibition in vivo at 25 mg/kg/day [6] was 27.2%, the inhibition in vivo at 25 mg/kg/day [7] was 22.4% and the inhibition in vivo at 25 mg/kg/day [8] was 28%. For the same compound, the inhibition in vivo at 25 mg/kg/day [9] was 35.8%, the inhibition in vivo at 50 mg/kg/day [10] was 46.9% and the inhibition in vivo at 50 mg/kg/day [11] was 62.6%. For the same compound, the inhibition in vivo at 50 mg/kg/day [12] was 52.2%, the inhibition in vivo at 50 mg/kg/day [13] was 38.3% and the inhibition in vivo at 50 mg/kg/day [14] was 29.3%. The inhibition in vivo at 50 mg/kg/day [15] was 42.9%, the Activity (Mus musculus [16]) was “<= 15%” and the Activity (Mus musculus [17]) was “<= 15%”. The Activity (Mus musculus [18]) was “<= 15%”, the pKa at 5 µM [19] was 7.5 and the logP [20] was -1.9. For the same compound, the logD [21] was -0.2, the hemolysis at 0.5 h, 300 µM [22] was 9.97% and the solubility [23] was “soluble”. For the same compound, the Activity (Mus musculus [24]) was “Non-toxic”.
